Measured values pooled from the literature.
Each line is one published result; the experiments were not run side by side.
Target: Serine/threonine-protein kinase 33 (STK33, Homo sapiens, UniProt Q9BYT3)

| read-out | method | tested at | remaining binding [%] | SMILES |
| --- | --- | --- | --- | --- |
| binding | competition with immobilised ligand | 1 µM | 100 | Nc1ncc2c(n1)-c1c([nH]c3ccc(C#CC4CC4)cc13)CCCC2 |
| binding | competition with immobilised ligand | 1 µM | 100 | O=C(Nc1c[nH]nc1C(=O)NC1CCNCC1)c1cc(F)cc(F)c1 |
| binding | – | 1 µM | 99 | COc1ccnn2ncc(-c3ccnc(N(C)C)n3)c12 |
| cell-free assay | competition with immobilised ligand | 1 µM | 100 | CCCCN(CCCC)C(=O)CN1C[C@@H](c2cc(OC)c3c(c2)OCO3)[C@H](C(=O)O)[C@H]1CC(C)(C)CCC |
| binding | competition with immobilised ligand | 0.1 µM | 100 | C[C@@H](c1ccc(-n2cnc3c(N)ncnc32)cc1)N1CCc2nn(C)c(Cc3ccccc3)c2C1=O |
| binding | competition with immobilised ligand | 1 µM | 100 | COc1cnc(Nc2cccc(S(N)(=O)=O)c2)nc1N1CCN(c2ccccc2)CC1 |
| cell-free assay | competition with immobilised ligand | 0.1 µM | 68 | CNC(=O)c1ccc(Nc2ncc(C(F)(F)F)c(NCc3nccnc3N(C)S(C)(=O)=O)n2)cc1 |
| binding | – | 1 µM | 100 | CC1CCCN1c1nccc(-c2cnn3ncccc23)n1 (stereo not shown) |
| cell-free assay | competition with immobilised ligand | 1 µM | 51 | CO[C@@H](C)c1c(Nc2ccc([C@H](N(C)C(=O)C3CCS(=O)(=O)CC3)C(F)(F)F)cc2)cnc2cc(Cl)nn12 |
| binding | competition with immobilised ligand | 1 µM | 56 | O=C(c1ccc(Nc2ncc(Cl)c(-c3ccc(Cl)s3)n2)cc1)N1CCC(N2CCCC2)CC1 |
| binding | – | 1 µM | 100 | N[C@@H]1CCN(c2nccc(-c3cnn4ncccc34)n2)C1 |
| binding | competition with immobilised ligand | 1 µM | 100 | O=C(c1ccc(Nc2nccc(-c3cc4ccccc4s3)n2)cc1)N1CCC(N2CCCC2)CC1 |
| cell-free assay | competition with immobilised ligand | 1 µM | 90.9 | CC1=C(C#N)[C@@H](c2ccc3[nH]nc(C)c3c2)C(C#N)=C(c2ccc(Cl)cc2)N1 |
| binding | – | 1 µM | 88 | C[C@@H]1CCN(c2nccc(-c3cnn4ncccc34)n2)C1 |
| binding | competition with immobilised ligand | 1 µM | 93 | COc1cnc(Nc2cccc(S(N)(=O)=O)c2)nc1N1CCN(c2ccccc2)C(=O)C1 |
| binding | – | 1 µM | 100 | CN(CCCC(F)(F)F)c1nccc(-c2cnn3ncccc23)n1 |
| binding | competition with immobilised ligand | 1 µM | 60 | Cc1cnc(Nc2ccc(C(=O)N3CCC(N4CCCC4)CC3)cc2)nc1-c1cc2ccccc2s1 |
| cell-free assay | competition with immobilised ligand | 1 µM | 100 | O=C(O)c1cc(-c2ccc(C3CCNCC3)cc2)c2ccc(-c3ccc(C(F)(F)F)cc3)cc2c1 |
| binding | – | 1 µM | 75 | CN(C)c1nccc(-c2cnn3ncccc23)n1 |
| binding | competition with immobilised ligand | 1 µM | 100 | C=CC(=O)N1CCC(C(=O)NCC(=O)N2CCN(c3nc(-c4cnc(N)nc4C(F)F)nc(N4CCOCC4)n3)CC2)CC1 |
| cell-free assay | competition with immobilised ligand | 1 µM | 100 | C[C@@H](c1cccc(C#N)c1)n1cc(Cl)cc(C(N)=O)c1=N |
| binding | – | 1 µM | 100 | CN(c1nccc(-c2cnn3ncccc23)n1)C1CC1 |
